To fix the notation:
B1: tRNA (parent)
chain: GUUCCGUUGGCGUAAUGGUAACGCGUCUCCCUCCUAAGGAGAAGACUGCGGGUUCGAGUCCCGUACGGAACG

This sample holds only a part of the variants without activity.

In the data set the parent is B1. As to the kind of experiment: yeast fitness relative to wild type (ratio to wild type); higher = fitter; tRNA-Arg(CCU), competitive growth, 37 C, YPD. The essentials: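 Start and end populations of a pooled competition were compared by 100-nucleotide paired-end sequencing of gene amplicons. The Saccharomyces cerevisiae strains carried tRNA-Arg(CCU) gene variants at the native genomic locus, synthesised with a 3% per-site mutation rate at 69 sites, and competed in YPD at 37°C for 24 hours in six parallel replicates. Darwinian fitness relative to wild type was based on the change in genotype frequencies. Genotypes required ≥ 100 starting reads, and estimates < 0.5 were set to 0.5.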
GUUCCGUUGGCGUAAUGGGAACGCGUCUCCCUCCUAAGGAGAAGACUGCUGGUUCGAAUCCCGUAUGGAACG: the yeast fitness worked out at 0.541. The same measure for GUUCCGUUGGCGUAAUGGUCACGCGUCUCCCUCCUGAGGAGAAGACUACCGGUUCGAGUCCCGUACGGAACG: at most 0.5; for GUUCCGUUGGCGUAAUGGUCACGCGUCUCCCUCCUGAGGAGAAGACUGCGGGUUCGAGUCCCGUACGGAACG: 0.908; for GUUCCGUUGGCGUAAUGGUCGCGCGUCUCCCUCCUAAGGAGAAGUCUGCGGGUUCGAGUCCCGUACCGAACG: 0.61. The figure for GUUCCGUUGGCGUAAUGGGAACGCGUCUCCCUCCUAAGGAGAAGACUGCGGGUUCGAGUUGCGUACAGAACG is at most 0.5; for GUUCCGUUGGCGUAAUGGGAACGCGUCUCCCUGCUACGGAGAAGACUGGGGGUUCGAGUCCCGUACGGAACG it is at most 0.5; for GUUCCGUUGGCGUAAUGGGAACGCGUCUCCCUCCUAAGGAGAAGACUGCGGCUUCGAGUCCAGUACGGAACG it is at most 0.5. The same measure for GUUCCGUUGGCGUAAUGGUCACGCGUCUCCCUCCUCAGGACAAGACUGCGGGUUCGAGUCCCGUACCGGACG: at most 0.5; for GUUCCGUUGGCGUAAUGGUCGCGCGUCUCCCUCCUAAGGAGAAGACUGCGGGUUCGCGUCCCGUACGGAACG: 0.531. Take GUUCCGUUGGCGUAAUGGUCACGCGUCUCCCUCCUAAGGAGCAGACUGCGGGUUCGAGUCCCGUACGGUACG: the yeast fitness turned out to be 0.576. The same measure for GUUCCGUUGGCGUAAUGGGAACGCGUCUCCCUCCUAAGGAGAAGACAGCGGGUUCGAGUCCCGUACGGAACG: 0.771; for GUUCCGUUGGCGUAAUGGGAACGCGUCUCCCUCCUAACGAGAAGACUGCGGGUUCGAGUCCCGUACGGAACG: 0.637; for GUUCCGUUGGCGUAAUGGUCACGCGUCUCCCUCCUAAGGAGACGACUGCGGGUUCGAGUCCCGUACGGAACG: 0.816. Regarding GUUCCGUUGGCGUAAUGGGAACGCGUCUCCCUCCUAAGGAGAAGACUGCGGGUUCGAGUCUCGUACGGAACG, the yeast fitness worked out at 0.77. The figure for GUUCCGUUGGCGUAAUGGUCACGCGUCUCCCUCCUAAGGAGAAGACUGCGGGUUCGAGUCCCGUCCGGAACG is 0.957; for GUUCCGUUGGCGUAAUGGGAACGCGUCUCCCUGCUAAGGAGAAGACAGCGGGUUCGAGUCCCGUACGGAACG it is 0.542; for GUUCCGUUGGCGUAAUGGGAACGCGUCUCCCUCCCAAGGAGACGACUGCGGCUACGAGUCCCGUACGGAACG it is at most 0.5.

For GUUCCGUUGGCGUAAUGGUCACGCGUCUCCCUCCUAAGGAGAAGACUGCGGGUUCGUGUCCCGUUCGGAACG, the yeast fitness worked out at 0.571. The figure for GUUCCGUUGGCGUAAUGGUCAAGCGUCUCCCUCCUCAGGAGAAGACUGCGGGUUCGAGUCCCGUACGGUACG is at most 0.5; for GUUCCGUUGGCGUAAUGGGAACGCGUCCCCCUCCUAAGGAGCAGACUGCGGGUUCGAGUCCCGUACGGAACG it is 0.669; for GUUCCGUUGGCGUAAUGGUCACGCGUCUCCCUCCUACGGACAAGACUGCGCGUUCGAGUCCCGUACGGAACG it is at most 0.5. Turning to GUUCCGUUGGCGUAAUGGGAACGCGUCUCCUACCUAAGGAGAAGUCUGCGGGUUCGAGUCCCGUACGGAUCG, the yeast fitness is at most 0.5. GUUCCGUUGGCGUAAUGGUCACGCGUCUCCCUCCUAAGGAGAUGACUGCGGGUUCGAGUCCCGUACGGCACG: the yeast fitness was determined as 0.605.

As to GUUCCGUUGGCGUAAUGGGAACGCGUCUCCCUCCUAAGGAGAAGACUGCGGGUUCGAGUCCCCUACGGUACG, the yeast fitness is at most 0.5. The same measure for GUUCCGUUGGCGUAAUGGGAACGCGUCUCCCUCCUAAGGAGAAGACUGCGGGUUCGAGUCCUGUACGGAACG: 0.857.

Turning to GUUCCGUUGGCGUAAUGGUCACGCGUCUCCCUCCUAAGGAGAAGACUGCGGGUUCGGGUCCCAUACGGAACG, the yeast fitness stood at 0.558. Take GUUCCGUUGGCGUAAUGGUCACGCGUCUCCCUCCUAAGGAGAAGACUGCGGGUUCGAGUCCCGUACGGAUCG: the yeast fitness stood at 1.12. The same measure for GUUCCGUUGGCGUAAUGGGAACGCGUCGCCCUCCUUAGGAGAAGAUUGCGGGUUCGAGUCUCGUACGGAACG: at most 0.5. In the case of GUUCCGUUGGCGUAAUGGUCGCGCGUCUCCCUCCUAAGGAGAAGCCUGCGGGUUCGAGUCCCGUACGGAACG, the yeast fitness was determined as 0.687. With GUUCCGUUGGCGUAAUGGUCCCCCGUCUCGCUCCUAAGGAGAAGACUGCGGGUUCGAGUCCCGUUUGGAACG, the yeast fitness is at most 0.5.

Turning to GUUCCGUUGGCGUAAUGGUCGCGCGUCUCCCUCCUAAGGAGAAGACUGCGGGUUCGAGUCCCGUACCGAACG, the yeast fitness turned out to be 0.712. For the variant GUUCCGUUGGCGUAAUGGGAACGCGUCUCCCUCCUAAGGAGAAGACUGAGGGUUCGAGUCCGGUAUGGAGCG, the yeast fitness was at most 0.5. The figure for GUUCCGUUGGCGUAAUGGUCACGCGUCUCCCUCCUAAGGAGUAGACUGCGGGUUCGAGUCCCGUACGGAACG is 0.782; for GUUCCGUUGGCGUAAUGGUCACGCGUCUCCCUCCUUAGCAGAAGACUGCGGGUUCGAGUCCCGUACGGAACG it is 0.618; for GUUCCGUUGGCGUAAUGGUCACGCGUCUCCCUCCUAAGGAGAAGACUGCGGGUUCGAGUCCCGUACGGAACG it is 1.01. Regarding GUUCCGUUGGCGUAAUGGGAACGCGUCUCCCGCCUAAGGAGAAGACUGCGGGUUCGAGUCCCGUACGGAACG, the yeast fitness was 0.62. The same measure for GUUCCGUUGGCGUAAUGGUCACGCGUCUCCCUCCUAGGGAGGAGACUGCGGGUUCGAGUCCCGUACGCAACG: at most 0.5; for GUUCCGUUGGCGUAAUGGUCUCGCGUGUCCCUCCUAAGGAGUAGACUGCGGGUUCGAGUCCCGUACGGCACG: at most 0.5; for GUUCCGUUGGCGUAAUGGGAACGCGUCUCCCUCCUAAGGAGAAGACUGUGGGUUCGAGUCCAGUACGGAACG: 0.598. On to GUUCCGUUGGCGUAAUGGGAACGCGUCUCCCUCCUAAGGAGAAGACUGCGGGUUCGAGUCCCGUACGCAACG, for which the yeast fitness stood at 0.802. Regarding GUUCCGUUGGCGUAAUGGUCACGCGUCUCCCUCCUAAGGAGAAGCUUGCGGGUUCGAGUCCCGUACGGAACG, the yeast fitness was determined as 0.587. The figure for GUUCCGUUGGCGUAAUGGUCACGCGUCUCCCUCCUUAGGAGAAGACUGCGGGAUCGAGUCCCGUACGGAACG is at most 0.5. As to GUUCCGUUGGCGUAAUGGGAACGCGUCUCCCUCUUAAGGAGAAGACUGCGGGUUCGAGUCCCGUACGGAACG, the yeast fitness came to 0.687. With GUUCCGUUGGCGUAAUGGUCGCGCGUCUCCCUCCUAAGGAGAAGACUGCGGGUUCGAGUCCCGUACGGAACG, the yeast fitness is 0.953.

In the case of GUUCCGUUGGCGUAAUGGUCGCGCGUCUCCCUCCUAAGGAGAAGACUGCGGGUUCGAGUCCCGUACGGCACG, the yeast fitness turned out to be 0.825.

GUUCCGUUGGCGUAAUGGUCUCGCGUCUCCUUCCUAAGGAGAAGACUGCGGGUUCGAGUUCCGUUCGGAACG: the yeast fitness was at most 0.5.

Consider GUUCCGUUGGCGUAAUGGGAACGCGUCUCCCUCCUAAGGAGAAAAGUGCGGGUUCGAGUCCCGUACGGAACG, for which the yeast fitness came out at 0.946. The same measure for GUUCCGUUGGCGUAAUGGUCAGGCGUCUCCCUUCUAAGGAGAAGUCUGCGGGUUCGAGUCCCGUACGGAACG: at most 0.5; for GUUCCGUUGGCGUAAUGGUCACGCGUCUCCCUCCUAAGGGGAAGACUGCGGGUUCGAGUGCCGUACGGAACG: at most 0.5; for GUUCCGUUGGCGUAAUGGUCCCGCGUCUCCCUCCUAAGGAGAAGACUGCGGGUUCGAGUCACGUACCGAACG: at most 0.5.

Turning to GUUCCGUUGGCGUAAUGGUCACGCGUCUCCCUCCUAAGGCGAAGACUCCGGGUUCGAGUCCCGUACGGAACG, the yeast fitness was determined as 0.719. The same measure for GUUCCGUUGGCGUAAUGGUCCCGCGUCUCCCUCCUAAGGAGAAGGCUGCGGGUUCGAGUCCCGUACGGAACG: at most 0.5; for GUUCCGUUGGCGUAAUGGGAACGCGUCUCCCUCCUAAGGAGAAGACUGCGGGUUUGAGUCCCGUACGGAACG: 0.762; for GUUCCGUUGGCGUAAUGGUCACGCGUCUCCCUCCUACGGAGAAGACUGCGGGUUCGAGUCCCGUAUGGAACG: at most 0.5. The same measure for GUUCCGUUGGCGUAAUGGGAACGCGUCUCCCUCCUAAGGAGAAGACUGCGGGUUGGAGUCCCGUAUGGAACG: 0.536; for GUUCCGUUGGCGUAAUGGGAACGCGUCUCCCUCGUAAGGAGAAGACUGCGGGUUCGAGUCCCGUACGGCACG: 0.504.

For the variant GUUCCGUUGGCGUAAUGGGAACGCGUCUCCCUCCUAAGGAGAAGACUGCGGGUUCAAGUUCCGUACGGAACG, the yeast fitness was 0.69.

As to GUUCCGUUGGCGUAAUGGUCACGCGUCUCCCUCCUAAGGUGAAGACUGCGGGUUCGAGUCCCGUUCCGAACG, the yeast fitness is at most 0.5. As to GUUCCGUUGGCGUAAUGGGAACGCGUCUCCCUCCUAAGGAGAAGACUGUGGGUUCGAGUCCCGUACGGAACG, the yeast fitness turned out to be 0.859.

Turning to GUUCCGUUGGCGUAAUGGGAACGCGUCUCCCUCCUAAGGAGAAGACUCCGGGUUCGAGUCCCGUACGGAACG, the yeast fitness stood at 0.948.

Consider GUUCCGUUGGCGUAAUGGUCAAGCGUGUCCCUCCUAAGGAGAAGACUGCGCGUUCGAGUCCCGUACGGAACG, for which the yeast fitness was at most 0.5. Regarding GUUCCGUUGGCGUAAUGGUCAGGCGUCUACCUCCUAAGGAGAAGACUGCGGGUUGCAGUCCCGUACGGAACG, the yeast fitness was at most 0.5.

Regarding GUUCCGUUGGCGUAAUGGGAACGCGUCACCCUCCUAAGGAGAAGACUGCGGGUUCGAGUCCCGUACGGAACG, the yeast fitness came out at 0.613. The same measure for GUUCCGUUGGCGUAAUGGGAACGCGACCCCCUCCUAAGGAGAAGACUGCGGGUUCGAGUCCCGUACGGAACG: at most 0.5; for GUUCCGUUGGCGUAAUGGGAACGCGUCUCCCUCCUAAGGAGAAGAGUGCGGGUUCGCGUCCCGUACGGAACG: at most 0.5. On to GUUCCGUUGGCGUAAUGGUCACGCGUCUCCCUCCUAGGGAGAAGCCUGCGGGUUCGAGUCCCGUACGGAACG, for which the yeast fitness is at most 0.5. The same measure for GUUCCGUUGGCGUAAUGGUCACGCGUCUCCCUCCUAAGGAGCAGACUACGGGUUCGAGUCCCGUACGGAACG: 0.591. In the case of GUUCCGUUGGCGUAAUGGUCACGCGUCUCCCUCCUACGGAGAGGACUGCGGGUUCGAGUCCUGUACGGAACG, the yeast fitness is at most 0.5. The same measure for GUUCCGUUGGCGUAAUGGUCACGCGUCUCCCUCCUAAGGGGAAGACUGCGGGUUCGAGUCCGGUACGGAACG: 0.864; for GUUCCGUUGGCGUAAUGGUCACGCGUCUCCCUCCUAAGGAGUAGACUGCGGGUUCGAGUCCCGUUCGGAACG: 0.553; for GUUCCGUUGGCGUAAUGGGAACGCGUCUCUCUCCUAAGGAGAAGACUGCGGGUUUGGGUCCCGUACGGAACG: at most 0.5. The figure for GUUCCGUUGGCGUAAUGGUCACGCGUCUCCCUCCUAAGGGGAAGACUGCGGGUUCGAGUCCCGUGCGGAACG is 0.57; for GUUCCGUUGGCGUAAUGGUCACGCGUCUCCCUCCUAAGGGGAAGACUGCGGGUUCGAGUCCCGUACGGAACG it is 0.647; for GUUCCGUUGGCGUAAUGGUCUCGCGUGUCCCCCCGAAGGAGAAGACUGCGGGUUCGAGUCCCGUACGGAACG it is at most 0.5.

Take GUUCCGUUGGCGUAAUGGUCUCGCGUCUCCCUCCUAAGGAGUAGACUGCGGGUUCGAGUCCCGUACGGAACG: the yeast fitness was at most 0.5.

The record behind these values is the RNAGym collection of RNA variant scans (doi:10.1126/science.aae0568).
